The values below come from ChEMBL document CHEMBL1667819, “Aminopyridinecarboxamide-based inhaled IKK-2 inhibitors for asthma and COPD: Structure-activity relationship” (Bioorg Med Chem, 2011).

One data set has as its system PBMC. The data set is described as follows: Inhibition of LPS-stimulated TNFalpha release in human PBMC. The data set is classed as functional, cell-based. The method, boiled down: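 PBMC were Ficoll-isolated from heparinized blood of healthy donors and plated at 2.5 × 10⁵ cells/well in RPMI 1640 with 5% FBS and penicillin–streptomycin. Cells were preincubated with compound for 1 h, then stimulated with LPS (20 ng/ml) for 16 h. Supernatant TNFα was measured by ELISA, and IC50 is the mean of ≥3 experiments.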

Data set [1] has as its target T1, Inhibitor of nuclear factor kappa-B kinase subunit beta (Homo sapiens) (UniProt O14920).
T1 sequence (whole entry): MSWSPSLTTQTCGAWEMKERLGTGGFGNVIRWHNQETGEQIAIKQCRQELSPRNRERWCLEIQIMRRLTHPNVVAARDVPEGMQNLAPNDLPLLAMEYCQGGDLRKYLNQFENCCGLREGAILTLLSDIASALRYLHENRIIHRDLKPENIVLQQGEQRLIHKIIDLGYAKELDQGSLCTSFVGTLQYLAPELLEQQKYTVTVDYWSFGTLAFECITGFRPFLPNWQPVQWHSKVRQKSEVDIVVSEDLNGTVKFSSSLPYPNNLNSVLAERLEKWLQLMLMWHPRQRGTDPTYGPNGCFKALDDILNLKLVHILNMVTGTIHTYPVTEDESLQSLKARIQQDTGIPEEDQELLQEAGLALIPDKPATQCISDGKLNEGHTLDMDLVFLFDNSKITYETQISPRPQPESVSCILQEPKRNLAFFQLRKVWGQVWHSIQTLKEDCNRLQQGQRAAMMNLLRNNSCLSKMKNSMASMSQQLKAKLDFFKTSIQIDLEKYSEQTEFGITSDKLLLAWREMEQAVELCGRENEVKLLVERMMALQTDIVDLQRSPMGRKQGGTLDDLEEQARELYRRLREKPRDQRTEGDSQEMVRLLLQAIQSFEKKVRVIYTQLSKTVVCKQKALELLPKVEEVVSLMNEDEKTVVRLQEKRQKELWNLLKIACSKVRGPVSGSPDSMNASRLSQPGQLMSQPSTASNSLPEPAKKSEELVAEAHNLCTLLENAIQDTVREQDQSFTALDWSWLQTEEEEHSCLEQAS
The experiment in a line: Binding affinity to human recombinant IKK2 assessed as half life.

The target in data set [2] is T1, Inhibitor of nuclear factor kappa-B kinase subunit beta (Homo sapiens). The data set is described as follows: Binding affinity to human IKK2 in PBMC assessed as half life by cell-based assay. An outline of the steps:
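Cryopreserved PBMC were thawed and plated, then exposed to compound for 1 h. Compound was removed by four spin-and-aspirate washes, and an unwashed plate served as control. Loss of inhibition after washout gave the cellular half-life.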

Data set [3] can be described thus: Half life in human liver microsomes. (Liver microsomes are a subcellular fraction often used to study metabolism.)
Data set [4] has as its target Voltage-gated inwardly rectifying potassium channel KCNH2 (Homo sapiens, UniProt Q12809). The data set is described as follows: Displacement of dofetilide from human ERG transfected in HEK293 cells by fluorescence polarization assay. The method, boiled down:
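Competition binding used membranes from HEK-293 cells transfected with hERG. Test compound competed with Cy3B-tagged N-desmethyl dofetilide for channel binding, with fluorescence polarization read-out. Values are given as % of effect.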
Background: Polarisation of emitted light reports the rotation of a fluorescent probe.

Data set [5] deals with T2, Inhibitor of nuclear factor kappa-B kinase subunit beta (Homo sapiens, UniProt O14920).
T2 sequence (O14920 whole entry): T1 sequence (whole entry)
The data set is described as follows: Inhibition of human recombinant IKK2.

Each structure is given as a SMILES string.

Sequence of Voltage-gated inwardly rectifying potassium channel KCNH2 (Q12809 whole entry): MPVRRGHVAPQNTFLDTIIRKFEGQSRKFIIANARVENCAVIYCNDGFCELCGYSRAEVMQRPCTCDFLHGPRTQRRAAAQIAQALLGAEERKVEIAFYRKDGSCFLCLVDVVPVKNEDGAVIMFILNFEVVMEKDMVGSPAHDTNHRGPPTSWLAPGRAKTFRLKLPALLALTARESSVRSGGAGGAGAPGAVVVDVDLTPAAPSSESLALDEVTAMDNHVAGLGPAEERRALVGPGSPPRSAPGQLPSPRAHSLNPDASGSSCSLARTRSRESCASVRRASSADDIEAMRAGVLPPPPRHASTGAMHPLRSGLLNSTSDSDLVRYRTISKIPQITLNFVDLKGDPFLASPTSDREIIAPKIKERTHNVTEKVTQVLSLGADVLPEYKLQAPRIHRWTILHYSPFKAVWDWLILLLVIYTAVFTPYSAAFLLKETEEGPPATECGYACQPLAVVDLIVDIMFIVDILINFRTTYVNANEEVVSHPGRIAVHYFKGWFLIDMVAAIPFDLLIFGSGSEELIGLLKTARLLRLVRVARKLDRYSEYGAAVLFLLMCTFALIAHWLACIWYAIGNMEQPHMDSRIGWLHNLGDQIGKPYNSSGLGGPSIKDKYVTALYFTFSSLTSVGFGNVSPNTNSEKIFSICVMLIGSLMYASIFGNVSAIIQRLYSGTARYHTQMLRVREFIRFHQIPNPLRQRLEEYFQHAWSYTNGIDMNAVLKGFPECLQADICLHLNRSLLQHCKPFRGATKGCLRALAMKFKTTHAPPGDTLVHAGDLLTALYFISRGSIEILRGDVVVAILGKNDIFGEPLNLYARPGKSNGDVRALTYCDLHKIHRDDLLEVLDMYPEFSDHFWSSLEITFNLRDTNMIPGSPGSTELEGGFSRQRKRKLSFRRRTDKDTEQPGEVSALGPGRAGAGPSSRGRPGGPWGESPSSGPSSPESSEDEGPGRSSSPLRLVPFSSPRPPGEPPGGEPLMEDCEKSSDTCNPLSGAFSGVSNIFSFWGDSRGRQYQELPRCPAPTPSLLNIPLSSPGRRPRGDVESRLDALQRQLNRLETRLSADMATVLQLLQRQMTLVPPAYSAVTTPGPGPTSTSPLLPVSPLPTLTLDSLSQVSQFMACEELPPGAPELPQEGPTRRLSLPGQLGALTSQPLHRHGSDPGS

As to `CSCCNC(=O)Cn1cc(CN2CCN(c3cc(C(=O)Nc4ccc5c(c4)-c4c(c(C(N)=O)nn4-c4ccc(F)cc4)CC5)c(Cl)cn3)CC2)cn1`, the concentration for half-maximal inhibition (IC50) in the data set with PBMC was found to be 10 nM; in data set [5], 2.5 nM. Also, the T1/2 in data set [1] and in data set [2] was 4 h in each case. This compound yielded a half-life in data set [3] (liver microsomes) of 0.05 h. The “inhibition (INH)” value in data set [4] was 98%.
Regarding `COC(=O)Cn1cc(CN2CCN(c3cc(C(=O)Nc4ccc5c(c4)-c4c(c(C(N)=O)nn4-c4ccc(F)cc4)CC5)c(Cl)cn3)CC2)cn1`, the half-inhibitory concentration (IC50) with PBMC stood at 54 nM; in data set [5], 1.1 nM. Also, the T1/2 in data set [1] is 6 h. In addition, the “inhibition (INH)” value in data set [4] came out at 24%.
As for `Cc1ccc(-n2nc(C(N)=O)c3c2-c2cc(NC(=O)c4cc(N5CCN(C)CC5)ncc4Cl)ccc2CC3)cc1`, the half-maximal inhibitory concentration (IC50) in the data set with PBMC stood at 38 nM; in data set [5] it was 14 nM.
In the case of `COCCOC(=O)Cn1cc(CN2CCN(c3cc(C(=O)Nc4ccc5c(c4)-c4c(c(C(N)=O)nn4-c4ccc(F)cc4)CC5)c(Cl)cn3)CC2)cn1`, the IC50 is 9 nM in the data set on PBMC and 1.3 nM in data set [5]. Also, the T1/2 in data set [1] is 4 h; in data set [2], more than 4 h. In data set [4], the “inhibition (INH)” value was determined as 66%.
Consider `NC(=O)c1nn(-c2ccc(F)cc2)c2c1CCc1ccc(NC(=O)c3cc(N4CCN(Cc5cn[nH]c5)CC4)ncc3Cl)cc1-2`, for which the IC50 is 16 nM with PBMC and 1.9 nM in data set [5]. In data set [1], the T1/2 was 3 h. Also, in data set [3] (microsomes), the half-life was 0.133 h. In addition, the “inhibition (INH)” value in data set [4] is on record as 78%.
Regarding `Cc1nn(C)cc1CN1CCN(c2cc(C(=O)Nc3ccc4c(c3)-c3c(c(C(N)=O)nn3-c3ccc(F)cc3)CC4)c(Cl)cn2)CC1`, the IC50 in the data set on PBMC was 118 nM; in data set [5], 4.3 nM. For the same compound, in data set [1], the T1/2 came to 8 h.
Take `Cn1cc(CN2CCN(c3cc(C(=O)Nc4ccc5c(c4)-c4c(c(C(N)=O)nn4-c4ccc(F)cc4)CC5)c(Cl)cn3)CC2)cn1`: the IC50 with PBMC came out at 11 nM; in data set [5] it was 3 nM. Further, the T1/2 in data set [1] was determined as 4 h. Moreover, the half-life in data set [3] (liver microsomes) came out at 0.283 h. The “inhibition (INH)” value in data set [4] is on record as 91%.
For `Cc1c(CN2CCN(c3cc(C(=O)Nc4ccc5c(c4)-c4c(c(C(N)=O)nn4-c4ccc(F)cc4)CC5)c(Cl)cn3)CC2)cnn1C`, the 50% inhibitory concentration (IC50) with PBMC came to 67 nM; in data set [5] it was 2.8 nM. Further, the T1/2 in data set [1] worked out at 8 h.
For the compound `NC(=O)c1nn(-c2ccc(F)cc2)c2c1CCc1ccc(NC(=O)c3cc(N4CCC(O)CC4)ncc3Cl)cc1-2`, the IC50 with PBMC came to 15 nM; in data set [5], 0.6 nM. Besides, in data set [1], the T1/2 was 0.1 h.
On the same counts, the results for `Cn1cc(CN2CCN(c3cc(C(=O)Nc4ccc5c(c4)-c4c(c(C(N)=O)nn4-c4ccc(F)cc4)CC5)c(Cl)cn3)C(C(=O)O)C2)cn1` (configuration not stated) are 529 nM, 0.5 nM and 4.2 h.
On the same counts, the results for `CN1CCN(c2cc(C(=O)Nc3ccc4c(c3)-c3c(c(C(N)=O)nn3-c3ccc(O)c(Cl)c3)CC4)c(Cl)cn2)CC1` are 46 nM, 2.8 nM and 1 h.
Consider `CN1CCN(c2cc(C(=O)Nc3ccc4c(c3)-c3c(c(C(N)=O)nn3-c3ccc(F)cc3)CC4)c(Cl)cn2)CC1`, for which the values for the concentration for half-maximal inhibition (IC50) (in the data set with PBMC; in data set [5]) were 39 nM and 1.6 nM, respectively. The T1/2 in data set [1] stood at 3 h.
Consider `CCn1cc(CN2CCN(c3cc(C(=O)Nc4ccc5c(c4)-c4c(c(C(N)=O)nn4-c4ccc(F)cc4)CC5)c(Cl)cn3)CC2)cn1`, for which the concentration for half-maximal inhibition (IC50) in the data set with PBMC worked out at 102 nM; in data set [5], 4.2 nM. For the same compound, the T1/2 in data set [1] was more than 8 h.
`C[C@H]1CN(c2cc(C(=O)Nc3ccc4c(c3)-c3c(c(C(N)=O)nn3-c3ccc(F)cc3)CC4)c(Cl)cn2)CCN1Cc1cnn(C)c1`: the results for the IC50 (with PBMC; in data set [5]) were 9 nM and 3.5 nM, respectively. The T1/2 in data set [1] stood at 6 h.
On the same counts, the results for `Cn1cc(CN2CCN(c3cc(C(=O)Nc4ccc5c(c4)-c4c(c(C(N)=O)nn4-c4ccc(F)cc4)CC5)c(Cl)cn3)CC2C(=O)O)cn1` (configuration not stated) are 432 nM, 3.9 nM and 0.3 h.
Regarding `Cn1cc(CN2CCN(c3cc(C(=O)Nc4ccc5c(c4)-c4c(c(C(N)=O)nn4-c4cccc(F)c4)CC5)c(Cl)cn3)CC2)cn1`, the IC50 with PBMC is 14 nM. In data set [1], the T1/2 amounted to 3 h. This compound also showed a half-life in data set [3] (microsomes) of 0.233 h. Also, the “inhibition (INH)” value in data set [4] worked out at 83%.
Regarding `COCCN1CCN(c2cc(C(=O)Nc3ccc4c(c3)-c3c(c(C(N)=O)nn3-c3ccc(F)cc3)CC4)c(Cl)cn2)CC1`, the IC50 in the data set on PBMC was 8 nM; in data set [5] it was 1.9 nM. Further, the T1/2 in data set [1] was 0.6 h.
Consider `COc1ccc(-n2nc(C(N)=O)c3c2-c2cc(NC(=O)c4cc(N5CCN(C)CC5)ncc4Cl)ccc2CC3)cc1`, for which the figures for the IC50 (in the data set on PBMC; in data set [5]) were 33 nM and 6.1 nM, respectively.
For the compound `COCCNc1cc(C(=O)Nc2ccc3c(c2)-c2c(c(C(N)=O)nn2-c2ccc(F)cc2)CC3)c(Cl)cn1`, the results for the IC50 (in the data set on PBMC; in data set [5]) were 134 nM and 0.6 nM, respectively. Besides, the T1/2 in data set [1] was determined as 0.1 h.
For `CN(C)CCCNC(=O)Cn1cc(CN2CCN(c3cc(C(=O)Nc4ccc5c(c4)-c4c(c(C(N)=O)nn4-c4ccc(F)cc4)CC5)c(Cl)cn3)CC2)cn1`, the IC50 is 26 nM in the data set on PBMC and 3.3 nM in data set [5]. Moreover, the T1/2 in data set [1] is 6 h. Also, the half-life in data set [3] (microsomes) was found to be 0.6 h. Also, the “inhibition (INH)” value in data set [4] worked out at 34%.
As for `CN1CCN(c2cc(C(=O)Nc3ccc4c(c3)-c3c(c(C(N)=O)nn3-c3cccc(F)c3)CC4)c(Cl)cn2)CC1`, the 50% inhibitory concentration (IC50) with PBMC came out at 14 nM; in data set [5], 4.8 nM. Moreover, the T1/2 in data set [1] amounted to 2 h.
As to `CN1CCN(c2cc(C(=O)Nc3ccc4c(c3)-c3c(c(C(N)=O)nn3-c3ccc(F)c(F)c3)CC4)c(Cl)cn2)CC1`, the concentration for half-maximal inhibition (IC50) turned out to be 65 nM in the data set with PBMC and 10 nM in data set [5].
Regarding `CC(C)NC(=O)Cn1cc(CN2CCN(c3cc(C(=O)Nc4ccc5c(c4)-c4c(c(C(N)=O)nn4-c4ccc(F)cc4)CC5)c(Cl)cn3)CC2)cn1`, the IC50 in the data set with PBMC was found to be 36 nM; in data set [5], 2 nM. In addition, in data set [1], the T1/2 was found to be 5 h. The “inhibition (INH)” value in data set [4] amounted to 94%.
Regarding `CN1CCN(c2cc(C(=O)Nc3ccc4c(c3)-c3c(c(C(N)=O)nn3-c3cccc(O)c3)CC4)c(Cl)cn2)CC1`, the half-inhibitory concentration (IC50) with PBMC was 89 nM; in data set [5], 1.2 nM. Besides, in data set [1], the T1/2 was 1 h.
For the compound `NC(=O)c1nn(-c2ccc(F)cc2)c2c1CCc1ccc(NC(=O)c3cc(N4CCN(Cc5cnn(CC(=O)O)c5)CC4)ncc3Cl)cc1-2`, the 50% inhibitory concentration (IC50) in the data set on PBMC came out at 221 nM; in data set [5], 0.5 nM. The compound further yielded a half-life in data set [3] (liver microsomes) of 2 h. In addition, the “inhibition (INH)” value in data set [4] is 29%.
Take `CN1CCN(c2cc(C(=O)Nc3ccc4c(c3)-c3c(c(C(N)=O)nn3-c3ccc(O)cc3)CC4)c(Cl)cn2)CC1`: the values for the IC50 (in the data set on PBMC; in data set [5]) were 75 nM and 3.5 nM, respectively. The T1/2 in data set [1] turned out to be 1 h.
On to `NC(=O)c1nn(-c2ccc(F)cc2)c2c1CCc1ccc(NC(=O)c3cc(N4CCN(Cc5cnn(CC(=O)N(CCO)CCO)c5)CC4)ncc3Cl)cc1-2`, for which the half-inhibitory concentration (IC50) turned out to be 474 nM with PBMC and 10.2 nM in data set [5]. Also, the T1/2 in data set [1] was 4 h; in data set [2], more than 4 h. The inhibition (INH) in data set [4] was -1%.
Take `CN1CCN(c2cc(C(=O)Nc3ccc4c(c3)-c3c(c(C(N)=O)nn3-c3ccc(Cl)c(O)c3)CC4)c(Cl)cn2)CC1`: the T1/2 in data set [1] worked out at 1 h. In data set [5], the half-inhibitory concentration (IC50) is 2.2 nM.

As usually defined, the IC50 is the point on the concentration scale where inhibition reaches its midpoint. As a reminder, the half-life is how long it takes for the measured level to halve. Low values mean fast loss, high ones slow loss.
